In ChEMBL document CHEMBL1121579, “Synthesis and adrenergic blocking effects of 2-(alkylamino)-3,4-dihydroquinazolines” (1980):

Tests used:
[1] = system: Rattus norvegicus; test: Decrease in mean arterial blood pressure in response to intravenous administration at 64 uM/kg of the compound.; assay type: functional, Artery
Procedure, shortened: (§1)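 Male Sprague-Dawley rats, 300–350 g, anesthetized with pentobarbital sodium 40 mg/kg ip, trachea cannulated for ventilation. Drugs dissolved in 0.9% saline and injected into a cannulated external jugular vein. Poorly soluble material was given in polyethylene glycol/ethanol/water 20:10:70. n = 3 per determination.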

[2] = system: Rattus norvegicus; test: Decrease in mean arterial blood pressure in response to intravenous administration at 2 uM/kg of the compound; assay type: functional, Artery; procedure, shortened: as §1
[3] = system: Rattus norvegicus; test: Decrease in mean arterial blood pressure in response to intravenous administration at 4 uM/kg of the compound; assay type: functional, Artery; procedure, shortened: as §1
[4] = system: Rattus norvegicus; test: Decrease in mean arterial blood pressure in response to intravenous administration at 32 uM/kg of the compound.; assay type: functional, Artery; procedure, shortened: as §1
[5] = system: Rattus norvegicus; test: Decrease in mean arterial blood pressure in response to intravenous administration at 16 uM/kg of the compound.; assay type: functional, Artery; procedure, shortened: as §1
[6] = system: Rattus norvegicus; test: Antagonist effect to pressor response of 0.3 ug/kg of norepinephrine intravenously in rats at the dose 32 uM/kg.; assay type: functional; procedure, shortened: as §1
[7] = system: Rattus norvegicus; test: Decrease in mean arterial blood pressure in response to intravenous administration at 8 uM/kg of the compound; assay type: functional, Artery; procedure, shortened: as §1
[8] = system: Rattus norvegicus; test: Antagonist effect to pressor response of 0.3 ug/kg of norepinephrine intravenously in rats at the dose 32 uM/kg; assay type: functional; procedure, shortened: as §1
[9] = system: Rattus norvegicus; test: Decrease in mean arterial blood pressure in response to intravenous administration at 32 uM/kg of the compound; assay type: functional, Artery; procedure, shortened: as §1
[10] = system: Rattus norvegicus; test: Decrease in mean arterial blood pressure in response to intravenous administration at 16 uM/kg of the compound; assay type: functional, Artery; procedure, shortened: as §1
[11] = system: Rattus norvegicus; test: Decrease in mean arterial blood pressure in response to intravenous administration at 64 uM/kg of the compound; assay type: functional, Artery; procedure, shortened: as §1
[12] = system: Rattus norvegicus; test: decrease in mean arterial blood pressure in response to intravenous administration at 16 uM/kg of the compound; assay type: functional; procedure, shortened: as §1

Structure (SMILES)	Decrease in blood pressure [1] [%]	Decrease in blood pressure [2] [%]	Decrease in blood pressure [3] [%]	Decrease in blood pressure [4] [%]	Decrease in blood pressure [5] [%]	Block [6] [%]	Decrease in blood pressure [7] [%]	Block [8] [%]	Decrease in blood pressure [9] [%]	Decrease in blood pressure [10] [%]	Decrease in blood pressure [11] [%]	Decrease in blood pressure [12] [%]
CNC1=Nc2ccccc2CN1	33.3	4.67	7.7	25	19.7	37.8	12.7					
CN(C)C1=Nc2ccccc2CN1	24.7	0	0				5.67	10	12.3	7.3		
Cc1ccc(N(CC2=NCCN2)c2cccc(O)c2)cc1 [PHENTOLAMINE]								66.2				
NC1=Nc2ccccc2CN1		6.76	12				13.3	49.3	17.7		23.3	15
CCCN(CCC)C1=NCc2ccccc2N1		3.2	7.6	40	30.9		11.5					
